PPC-1+TRAIL kill – PPC-1 cancer cell killing with TRAIL present; PPC-1 cells + TRAIL, ATPLite viability luminescence; cell killing (% activity), % at 4 µM or 5 µM; actives 0.41% (n = 220,000); AID 1443;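 active = cell killing above 50% in the first pass at 4 µM, then a duplicate retest at 5 µM averaging 50% or more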;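 note: plate controls were cells with TRAIL plus DMSO for no effect and medium-only wells lacking cells for full effect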
H9c2 TAG inh – reduces triacylglycerol accumulation in H9c2 cells | Nile Red lipid (TAG) fluorescence; cells loaded with 200 µM oleic acid | inhibition, % at 12.5 µM | actives 0.66% (n = 230,000) | AID 651582;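 active = pattern-corrected inhibition of lipid staining of at least 50% with the nuclear-stain viability signal not falling by more than 50%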;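 note: 0% = DMSO wells and 100% = triacsin C control wells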
STAT1 blocker – inhibitors of IFN-gamma induced STAT1 signaling; NIH 3T3 STAT1-luciferase reporter, luminescence; actives 0.35% (n = 200,000); inhibition, % at 5.5 µM; AID 920;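 active = inhibition above a set limit, the mean inhibition across all tested compounds plus 3 SD, cut at about 34% in these data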;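 note: 0% = IFN-gamma with DMSO and 100% = IFN-gamma with 300 µM nifuroxazide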
Lipid droplet – modulators of hepatic lipid droplet formation | AID 1656 | AML12 mouse hepatocytes, oleate lipid droplets, BODIPY imaging | inhibition, % at 6.5 µM | actives 0.4% (n = 240,000);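 active = lipid droplet intensity inhibited by at least 50%, with more than 500 cells counted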
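Assay system: AML12 mouse liver cells | Compound: 6.5 µM single-point dosing | Schedule: Overnight exposure | Technique: Fluorescence imaging, 20x objective, two fields per well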
STAT3 inh – STAT3 signaling inhibition | U3A cells, IL-6 STAT3-luciferase reporter, luminescence; host cell line lacks STAT1 | inhibition, % at 5.5 µM | actives 0.89% (n = 190,000) | AID 862;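 active = inhibition above the mean inhibition across all screened compounds plus 3 SD, cut at about 44% in these data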;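 note: 0% = DMSO only wells and 100% = 100 µM nifuroxazide control wells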
Platelet DG rel – platelet dense granule release activity; human platelet-rich plasma, SFLLRN dense granule ATP release, luminescence; inhibition, %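 (compounds screened at 7.5 µM in platelet-rich plasma)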; actives 0.22% (n = 300,000); AID 1663;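 active = mean replicate score, as percent of positive control, at or above 50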
PPC-1 tox – PPC-1 cell cytotoxicity; shares compounds with PPC-1+TRAIL kill; PPC-1 viability, ATPlite luminescence, overnight; cytotoxicity, % at 5 µM; actives 50% (n = 1,200); AID 1447;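 active = reconfirmed compounds whose average cytotoxicity reaches 50% or more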;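 note: 0% = DMSO-treated cells and 100% = wells holding medium but no cells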
* hit, by the source's call. This is a sample that favours compounds with a hit; in the whole collection about 1.5% have one here.

For Cc1ccc(C(=O)n2c(N)nc3ccccc32)cc1 the results were PPC-1+TRAIL kill 92.2*, STAT1 blocker 88.9*, Lipid droplet 9.0, STAT3 inh 103.1*, Platelet DG rel 31.1 and PPC-1 tox 92.8*.
Screening CCOC(=O)c1ccc(-c2ccc3c(=O)c4ccccc4n(C)c3c2)cc1F returned H9c2 TAG inh 0.6 and Platelet DG rel 0.2.
`O=C(Nc1cc(S(=O)(=O)N2CCCCC2)ccc1O)c1ccccc1NS(=O)(=O)c1ccc(F)cc1` gave PPC-1+TRAIL kill 9.8, H9c2 TAG inh 0.3, STAT1 blocker 0.8, Lipid droplet 3.9, STAT3 inh 4.5 and Platelet DG rel 24.9.
COc1ccc(C2N(C(=O)c3ccccc3)CCN2C(=O)c2ccccc2)cc1 was read as PPC-1+TRAIL kill 7.5, H9c2 TAG inh 5.4, STAT1 blocker -0.1, Lipid droplet 13.1, STAT3 inh -6.2, Platelet DG rel 0.6 and PPC-1 tox 15.6.
`Cc1ccc(-c2nc(-c3ccccn3)no2)cc1` gave PPC-1+TRAIL kill 92.8*, H9c2 TAG inh -19.9, STAT1 blocker 90.3*, STAT3 inh 106.7*, Platelet DG rel 52.4* and PPC-1 tox 92.4*.
Screening COc1ccc(-n2c(C)cc(SC)c(C(C)=O)c2=S)cc1 returned PPC-1+TRAIL kill 13.7, H9c2 TAG inh 8.0, STAT1 blocker -2.6, Lipid droplet -21.9, STAT3 inh 4.3, Platelet DG rel -11.3 and PPC-1 tox -6.9.
For CCOC(=O)c1cn[nH]c1NC(=S)Nc1ccc(OC)cc1 the results were PPC-1+TRAIL kill 60.1*, H9c2 TAG inh -32.6, Lipid droplet -7.6, Platelet DG rel 3.1 and PPC-1 tox 59.4*.
Fc1ccc(-c2nnc(-c3ccc(Cl)cc3)o2)cc1 was read as PPC-1+TRAIL kill -16.1, STAT1 blocker -38.2, STAT3 inh 23.3 and Platelet DG rel 0.6.
`O=C1C=C(Nc2ccccc2)C(=O)c2ccccc21` gave PPC-1+TRAIL kill 36.4, STAT1 blocker -36.6, Lipid droplet 0.6, STAT3 inh 0.9, Platelet DG rel 1.0 and PPC-1 tox 32.6.
`CN1C(C(=O)NCCc2cccs2)CC2Cn3c(nc4cc5ccccc5cc43)C21` (stereo unspecified) gave PPC-1+TRAIL kill 22.0, H9c2 TAG inh 14.9, Lipid droplet -0.1 and Platelet DG rel -1.9.
`O=C(Nc1ccc2c(c1)OCO2)c1ccc2c(c1)OCO2` gave PPC-1+TRAIL kill 48.1, STAT1 blocker -35.9, Lipid droplet 1.2, STAT3 inh 36.4 and Platelet DG rel 45.5.
Screening COC(=O)CN1C(=O)COc2ccc(S(=O)(=O)N3CCCCC3)cc21 returned H9c2 TAG inh 9.2.
Screening CC(=O)Nc1ccc(-c2noc(-c3csc([C@@H]4C[C@H](O)[C@@H](CO)O4)n3)n2)cc1 returned H9c2 TAG inh -8.5.
Screening N/C(=N\OC(=O)c1ccc2c(c1)OCO2)c1cccnc1 returned PPC-1+TRAIL kill 74.2*, STAT1 blocker 12.4, Lipid droplet 5.1, STAT3 inh 12.4, Platelet DG rel 15.5 and PPC-1 tox 73.6*.
`CN1C[C@H](C(=O)N[C@]2(C)O[C@@]3(O)[C@@H]4CCCN4C(=O)[C@H](Cc4ccccc4)N3C2=O)CC2c3cccc4[nH]cc(c34)C[C@H]21` (stereo partly specified) gave H9c2 TAG inh 11.7.
For CN(Cc1ccccc1)C(=O)c1[nH]cnc1C(=O)Nc1ccc(Br)cc1F the results were H9c2 TAG inh 1.6.
For Cc1[nH]nc(C(F)(F)F)c1N=NN1CCOCC1 the results were H9c2 TAG inh 43.6.
C/C=C(/C)C(=O)O[C@@H]1c2c(ccc3ccc(=O)oc23)OC(C)(C)[C@@H]1OC(=O)/C(C)=C\C was read as PPC-1+TRAIL kill 15.7, H9c2 TAG inh -20.4, STAT1 blocker 2.9, Lipid droplet -59.9, STAT3 inh -10.5 and Platelet DG rel 0.6.
For O=C(Nc1ccc(N2CCCCC2)cc1)c1ccccn1 the results were PPC-1+TRAIL kill 96.5*, H9c2 TAG inh -5.2, STAT1 blocker 95.7*, Lipid droplet -0.4, STAT3 inh 109.6*, Platelet DG rel 74.5* and PPC-1 tox 96.5*.
`CCOC(=O)C1(C)CCCN1C(=O)c1cccs1` (stereo unspecified) gave H9c2 TAG inh 11.7.

Screening data: PubChem BioAssay, several laboratories
